IC50 data for 24 molecules are collected here from ChEMBL document CHEMBL1132255, “Structure-activity relationships for 5-substituted 1-phenylbenzimidazoles as selective inhibitors of the platelet-derived growth factor receptor” (J Med Chem, 1999).

By IC50 is commonly meant the concentration that gives 50% inhibition.

SMILES strings stand for the structures. A value given as a limit tells only on which side of the number the result lay.

The target of test [1] is Fibroblast growth factor receptor 1 (Homo sapiens, UniProt P11362). Nature of the test: Inhibition of [32P]ATP incorporated (phosphorylation) into glutamate-tyrosine copolymer substrate by human fibroblast growth factor receptor 1. In outline: (§1)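 Enzymes were intracellular tyrosine kinase domain fragments (human FGFR-1 […], mouse PDGFR-β […]), 60–75 ng per reaction, in 25 mM HEPES pH 7.4 with 150 mM NaCl, 10 mM MnCl₂, 0.2 mM sodium orthovanadate, Glu-Tyr (4:1) random copolymer substrate and varied inhibitor. Reactions were started with [³²P]ATP (0.4 μCi), run 10 min at 25 °C and stopped with 15% TCA. IC50 was taken as the concentration reducing ³²P incorporation into the copolymer.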
Chain of Fibroblast growth factor receptor 1 (P11362 whole entry, the tested form may be a part): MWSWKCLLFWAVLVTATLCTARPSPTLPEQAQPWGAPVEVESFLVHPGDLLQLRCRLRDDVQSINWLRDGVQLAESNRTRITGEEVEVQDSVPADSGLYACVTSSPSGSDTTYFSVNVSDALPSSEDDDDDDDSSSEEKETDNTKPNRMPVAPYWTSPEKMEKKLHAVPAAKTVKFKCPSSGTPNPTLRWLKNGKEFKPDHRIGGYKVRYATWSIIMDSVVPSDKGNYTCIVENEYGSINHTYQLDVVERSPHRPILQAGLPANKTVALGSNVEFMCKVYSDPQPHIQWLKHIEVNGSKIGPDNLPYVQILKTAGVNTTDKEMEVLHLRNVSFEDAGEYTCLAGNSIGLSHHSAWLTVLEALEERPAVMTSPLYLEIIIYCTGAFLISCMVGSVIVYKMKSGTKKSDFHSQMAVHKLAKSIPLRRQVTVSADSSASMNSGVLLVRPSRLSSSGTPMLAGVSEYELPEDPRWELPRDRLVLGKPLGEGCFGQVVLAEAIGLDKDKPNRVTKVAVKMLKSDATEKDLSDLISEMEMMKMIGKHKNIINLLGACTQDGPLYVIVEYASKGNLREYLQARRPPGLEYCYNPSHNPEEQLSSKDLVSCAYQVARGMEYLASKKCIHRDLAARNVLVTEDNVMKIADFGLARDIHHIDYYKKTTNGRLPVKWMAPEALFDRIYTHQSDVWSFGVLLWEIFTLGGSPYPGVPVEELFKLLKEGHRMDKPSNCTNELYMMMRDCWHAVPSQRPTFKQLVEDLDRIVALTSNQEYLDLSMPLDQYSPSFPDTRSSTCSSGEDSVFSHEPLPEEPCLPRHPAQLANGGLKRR

The target of test [2] is Platelet-derived growth factor receptor beta (Mus musculus, UniProt P05622). Nature of the test: Inhibition of [32P]ATP incorporated (phosphorylation) into glutamate-tyrosine copolymer substrate by mouse platelet-derived growth factor receptor beta. Put shortly:
as §1

The target of test [3] is T1, Platelet-derived growth factor receptor (PDGFr) (Rattus norvegicus, UniProt P20786+Q05030). Nature of the test: Inhibition of Platelet-derived growth factor receptor beta autophosphorylation in Rat aorta vascular smooth muscle cells(RAVSMC).
Test [4] addresses T1, Platelet-derived growth factor receptor (PDGFr). Nature of the test: Inhibition of Platelet-derived growth factor receptor beta autophosphorylation in Rat aorta vascular smooth muscle cells(RAVSMC).

Chain of Platelet-derived growth factor receptor beta (P05622 whole entry): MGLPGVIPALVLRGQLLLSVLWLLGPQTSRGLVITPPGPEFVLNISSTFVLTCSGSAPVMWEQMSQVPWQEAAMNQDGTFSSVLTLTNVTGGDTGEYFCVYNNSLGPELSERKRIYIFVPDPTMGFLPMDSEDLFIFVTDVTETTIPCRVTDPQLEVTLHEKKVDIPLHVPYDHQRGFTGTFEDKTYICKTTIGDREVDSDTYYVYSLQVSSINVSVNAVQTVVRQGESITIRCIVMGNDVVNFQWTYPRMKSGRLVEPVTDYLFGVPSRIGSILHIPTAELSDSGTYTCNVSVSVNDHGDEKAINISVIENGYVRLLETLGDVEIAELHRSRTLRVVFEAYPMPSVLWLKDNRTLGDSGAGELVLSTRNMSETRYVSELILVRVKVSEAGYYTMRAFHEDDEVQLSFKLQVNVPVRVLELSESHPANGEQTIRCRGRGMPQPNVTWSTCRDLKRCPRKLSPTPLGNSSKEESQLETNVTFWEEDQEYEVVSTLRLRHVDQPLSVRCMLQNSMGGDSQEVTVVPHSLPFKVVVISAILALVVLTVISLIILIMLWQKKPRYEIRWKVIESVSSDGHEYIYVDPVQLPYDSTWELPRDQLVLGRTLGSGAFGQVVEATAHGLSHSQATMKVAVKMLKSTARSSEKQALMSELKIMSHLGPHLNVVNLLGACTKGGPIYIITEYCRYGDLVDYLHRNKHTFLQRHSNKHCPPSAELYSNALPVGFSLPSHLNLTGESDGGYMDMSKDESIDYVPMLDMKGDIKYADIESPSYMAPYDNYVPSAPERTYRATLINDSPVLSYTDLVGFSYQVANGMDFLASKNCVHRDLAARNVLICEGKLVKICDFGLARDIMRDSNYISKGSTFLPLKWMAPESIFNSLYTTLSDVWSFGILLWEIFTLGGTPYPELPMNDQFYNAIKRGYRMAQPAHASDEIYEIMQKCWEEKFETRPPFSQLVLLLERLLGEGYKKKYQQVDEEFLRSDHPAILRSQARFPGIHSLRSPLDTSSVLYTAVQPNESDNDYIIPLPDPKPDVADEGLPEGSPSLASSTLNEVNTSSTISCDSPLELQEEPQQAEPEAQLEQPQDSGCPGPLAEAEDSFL

With `COc1ccc2c(ncn2-c2ccccc2)c1OC`, the results for the IC50 in test [1] and in test [2] were over 50 µM and over 50000 nM, respectively.

With `COc1ccc2c(c1)ncn2-c1ccc(N)cc1`, the values for the concentration for half-maximal inhibition (IC50) in test [3] and in test [2] were 1.36 µM and 280 nM, respectively. As for `COc1ccc2c(ncn2-c2ccccc2)c1O`, the IC50 in test [1] was over 50 µM. On to `c1ccc(-n2cnc3cc(OCCCN4CCOCC4)ccc32)cc1`, for which half-maximal inhibition in test [2] (IC50) was put at 170 nM. As to `COc1c(O)ccc2c1ncn2-c1ccccc1`, the IC50 in test [1] is over 50 µM; in test [2] it was over 50000 nM. The matching figures for `CN(C)CCCCOc1ccc2c(c1)ncn2-c1ccccc1`: 6.8 µM and 160 nM. The molecule `OCCCCOc1ccc2c(c1)ncn2-c1ccccc1` had an IC50 in test [2] of 450 nM. This counts as sub-micromolar.

For `c1ccc(-n2cnc3cc(SCCCN4CCOCC4)ccc32)cc1`, the figures for the 50% inhibitory concentration (IC50) in test [1] and in test [2] were 24 µM and over 50000 nM, respectively. Turning to `COc1cc2ncn(-c3ccccc3)c2cc1C=O`, the values for the IC50 in test [1] and in test [2] were 25 µM and 1000 nM, respectively.

With `COc1cc2ncn(-c3ccccc3)c2cc1CO`, the results for the IC50 in test [1] and in test [2] were 11 µM and 370 nM, respectively.

On to `Oc1ccc2c(ncn2-c2ccccc2)c1Br`, for which the IC50 was over 50 µM in test [1] and over 50000 nM in test [2]. Take `CCCOc1ccc2c(c1)ncn2-c1ccccc1`: in test [2], 250 nM corresponded to half-maximal inhibition (IC50). This counts as sub-micromolar. On the same count and under the same terms, the value for `CN(C)CCCOc1ccc2c(c1)ncn2-c1ccccc1` was 150 nM. Take `OCC(O)COc1ccc2c(c1)ncn2-c1ccccc1` (stereo not drawn): in test [2], half-maximal inhibition (IC50) required 310 nM. Compared with the last molecule, the IC50 is about 2.1-fold higher. In turn, `C=CCOc1ccc2c(c1)ncn2-c1ccccc1` gave an IC50 in test [2] of 610 nM. Turning to `C=CCc1c(O)ccc2c1ncn2-c1ccccc1`, the IC50 in test [1] was over 50 µM; in test [2] it was over 50000 nM. On to `COC(=O)c1cc2c(cc1OC)ncn2-c1ccccc1`, for which, in test [2], the IC50 was found to be 870 nM. This counts as sub-micromolar.

For `c1ccc(-n2cnc3cc(OCC4CO4)ccc32)cc1` (stereo not drawn), the IC50 in test [1] was 18 µM; in test [2] it was 320 nM. Turning to `NCCOc1ccc2c(c1)ncn2-c1ccccc1`, in test [2], inhibition was half-maximal at 650 nM (IC50). With `CSc1ccc2c(c1)ncn2-c1ccccc1`, the IC50 in test [1] is 27 µM; in test [2], 740 nM.

As for `CCOc1ccc2c(c1)ncn2-c1ccccc1`, the IC50 came out at 26 µM in test [1] and 240 nM in test [2].

Consider `C=CCOc1ccc2c(ncn2-c2ccccc2)c1Br`, for which the values for the IC50 in test [1] and in test [2] were over 50 µM and over 50000 nM, respectively. For `Oc1cccc2c1ncn2-c1ccccc1`, the IC50 in test [2] came out at 14000 nM. On to `c1ccc(-n2cnc3cc(OCCN4CCOCC4)ccc32)cc1`, for which the concentration for half-maximal inhibition (IC50) worked out at 730 nM in test [2] and 0.79 µM in test [4].
